Measurements of several laboratories.
Compare with care: the assays were run in different laboratories.
Target: Mitogen-activated protein kinase kinase kinase 9 (MAP3K9, Homo sapiens, UniProt P80192)

Compound	test	setting	remaining binding
CN(C)c1nccc(-c2cnn3ncccc23)n1	binding	1 µM	100%
O=C(c1ccc(Nc2ncc(Cl)c(-c3ccc(Cl)s3)n2)cc1)N1CCC(N2CCCC2)CC1	binding, competition with immobilised ligand	1 µM	8.9%
CN(CCCC(F)(F)F)c1nccc(-c2cnn3ncccc23)n1	binding	1 µM	88%
CCCCN(CCCC)C(=O)CN1C[C@@H](c2cc(OC)c3c(c2)OCO3)[C@H](C(=O)O)[C@H]1CC(C)(C)CCC	cell-free assay, competition with immobilised ligand	1 µM	98.8%
O=C(Nc1c[nH]nc1C(=O)NC1CCNCC1)c1cc(F)cc(F)c1	binding, competition with immobilised ligand	1 µM	100%
C[C@@H]1CCN(c2nccc(-c3cnn4ncccc34)n2)C1	binding	1 µM	100%
COc1cc(-c2cn(C3CCc4c(F)cccc4N(CC(F)(F)F)C3=O)nn2)ccc1-n1cnc(C)c1 (stereo not shown)	cell-free assay, competition with immobilised ligand	1 µM	100%
Cc1cnc(Nc2ccc(C(=O)N3CCC(N4CCCC4)CC3)cc2)nc1-c1cc2ccccc2s1	binding, competition with immobilised ligand	1 µM	3.3%
C[C@@H](c1cccc(C#N)c1)n1cc(Cl)cc(C(N)=O)c1=N	cell-free assay, competition with immobilised ligand	1 µM	100%
CCN1CCN(Cc2ccc(C(=O)Nc3ccc(C)c(Oc4ccc5c(c4)CC(=O)N5)c3)cc2C(F)(F)F)CC1	binding, competition with immobilised ligand	1 µM	100%
Nc1ncc2c(n1)-c1c([nH]c3ccc(C#CC4CC4)cc13)CCCC2	binding, competition with immobilised ligand	1 µM	100%
c1cnn2ncc(-c3ccnc(N4CCC45COC5)n3)c2c1	binding	1 µM	85%
CN([C@@H]1CCc2c(CC(=O)O)c3ccccc3n2C1)S(=O)(=O)c1ccc(F)cc1	cell-free assay, competition with immobilised ligand	1 µM	100%
F[C@@H]1CCN(c2nccc(-c3cnn4ncccc34)n2)C1	binding	1 µM	78%
C[C@@]1(Cc2ccc(C#N)cc2)C(=O)N(c2cc(Cl)cc(Cl)c2)c2ncc(C(=O)NC3(c4nc(C5CCC5)no4)CC3)n21	cell-free assay, competition with immobilised ligand	1 µM	100%
C=CC(=O)N1CCC(C(=O)NCC(=O)N2CCN(c3nc(-c4cnc(N)nc4C(F)F)nc(N4CCOCC4)n3)CC2)CC1	binding, competition with immobilised ligand	1 µM	96%
CO[C@@H](C)c1c(Nc2ccc([C@@H](N(C)C(=O)C3CCS(=O)(=O)CC3)C(F)(F)F)cc2)cnc2cc(Cl)nn12	cell-free assay, competition with immobilised ligand	1 µM	81%
COc1ccnn2ncc(-c3ccnc(N(C)C)n3)c12	binding	1 µM	91%
COc1cnc(Nc2cccc(S(N)(=O)=O)c2)nc1N1CCN(c2ccccc2)C(=O)C1	binding, competition with immobilised ligand	1 µM	98%
CC(=O)C1=C(C)N(c2cccc(C(F)(F)F)c2)C(=O)N[C@@H]1c1ccc(C#N)nc1	cell-free assay, competition with immobilised ligand	1 µM	94%
N[C@H]1CCN(c2nccc(-c3cnn4ncccc34)n2)C1	binding	1 µM	87%
COc1ncc2cc3ccccc3nc2c1C#N	cell-free assay, competition with immobilised ligand	5 µM	97%
C[C@@H]1CN(c2ccc3ncc(-c4ccc5[nH]nc(C6CC6)c5c4)n3n2)C[C@H](C)O1	binding, competition with immobilised ligand	0.5 µM	100%
C[C@H](NC(=O)c1cnc2n1[C@](C)(Cc1ccc(C#N)cc1)C(=O)N2c1cc(Cl)c(F)c(Cl)c1)C(=O)NC1(c2ccccn2)CC1	cell-free assay, competition with immobilised ligand	1 µM	100%
O=C(c1ccc(Nc2ncc(Cl)c(-c3cc4ccccc4s3)n2)cc1)N1CCC(N2CCCC2)CC1	binding, competition with immobilised ligand	1 µM	4.3%
